Measurements reported in ChEMBL document CHEMBL5252539, “In vitro biological evaluation of new antimycobacterial salicylanilide-tuftsin conjugates” (Eur J Med Chem, 2017).
In brackets after ≈: the same amount, converted by molar mass. Activity calls are given as the source filed them. The calls are words filed in the database; no cut-off is given here. *1 amine or outer side, *2 acyl side, *3 side chain or, on linkers, in order; H or OH if unused. Where a SMILES comes first, the peptide text is derived from it. [ ]: non-standard residue; d: D form. The star is where a group is joined. X1 = C/C(=N\OCC(=O)[*:2])c1ccc(N[*:1])cc1; Benzoyl(5-Br-2-OH) = O=C(c1cc(Br)ccc1O)*; Decanoyl = CCCCCCCCCC(=O)*

What was measured:
[1] = Selectivity index, ratio of IC50 for cytostatic activity against human HepG2 cells to MIC for antimycobacterial activity against Mycobacterium tuberculosis H37Rv ATCC 27294; format: toxicity, cell-based; settings: read-out: Selectivity Index
Method in brief: (§1)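 MTT assay on MonoMac6 or HepG2 cells after 24 h exposure, top concentration 200 µM. SI = IC50 (µM)/MIC (µM) against H37Rv from the 4-week Sula medium assay.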

[2] = Stability of the compound in serum free RPMI-1640 medium containing 2% DMSO at 1 mg/ml after 1 week by reverse phase HPLC analysis; settings: time 1.0 weeks
Method in brief: (§2)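 Stability followed by analytical RP-HPLC and mass spectrometry under assay conditions: in DMSO at 4 °C over 3 weeks, in serum-free RPMI-1640 at 37 °C over 1 week, and in complete RPMI-1640 at 37 °C over 1 day.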

[3] = Cytotoxicity against mouse bone marrow derived macrophages assessed as reduction in cell viability incubated for 48 hrs by MTT assay; format: toxicity, cell-based, Macrophage
Method in brief: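 Murine bone marrow-derived macrophages exposed for 48 h, viability by MTT. Highest concentration tested 100 µM. IC50 taken from dose-response curves.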

[4] = system: Mycobacterium tuberculosis; assay: Antimycobacterial activity against Mycobacterium tuberculosis H37Rv ATCC 27294 assessed as reduction in bacterial growth after 28 days by serial dilution method; format: functional; settings: H37Rv ATCC 27294, 672 h, time 28 day
Method in brief: (§3)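 Broth MIC in Sula semisynthetic medium, pH 6.5; 4-week incubation, with 21-day values […] where indicated. Drug-free inoculated bacteria served as growth control. MIC also expressed as drug content (µg/mL) = MIC (µM) × average SAL molar mass × number of SAL per conjugate / 1000.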

[5] = system: Mycobacteroides abscessus; assay: Antimycobacterial activity against Mycobacterium abscessus ATCC 19977 assessed as reduction in colony forming unit after 7 days by serial dilution method; format: functional, organism-based; settings: time 7.0 day
Method in brief: (§4)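 MIC determined in Sula semisynthetic medium, pH 6.5, 1 week incubation. Growth inhibition confirmed by plating on Löwenstein-Jensen solid medium and counting CFU. Bacteria inoculated without drug served as growth control.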

[6] = Stability of the compound in complete RPMI-1640 medium containing 2% DMSO at 1 mg/ml after 24 hrs by reverse phase HPLC analysis; method in brief: as §2
[7] = system: Mycobacterium tuberculosis; assay: Antimycobacterial activity against Mycobacterium tuberculosis H37Rv ATCC 27294 assessed as reduction in colony forming unit after 28 days by serial dilution method; format: functional, organism-based; settings: time 28.0 day
Method in brief: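 After the 4-week MIC incubation in Sula semisynthetic medium (pH 6.5), growth inhibition confirmed by plating on Löwenstein-Jensen solid medium and counting colony forming units.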

[8] = Stability of the compound in DMSO at 4 degree C at 2 mM up to 3 weeks by reverse phase HPLC analysis; format: physicochemical; settings: 504 h, 2000 µM; method in brief: as §2
[9] = Retention time of the compound by RP-HPLC analysis; format: physicochemical
Method in brief: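 Analytical RP-HPLC on a C18 column (5 μm, 100 Å, 4.6 × 150 mm). Eluent A 0.1% TFA in water, eluent B 0.1% TFA in acetonitrile-water 80:20. Gradient 0% B for 5 min, to 60% B at 15 min, to 100% B at 25 min. Flow 1 mL/min, detection at 220 nm.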

[10] = system: Mycobacterium tuberculosis; assay: […] antimycobacterial activity against Mycobacterium tuberculosis H37Rv ATCC 27294 infected in human MONO-MAC-6 cells assessed as reduction in colony forming unit at 125 uM for 6 days by colony counting based analysis; format: functional, organism-based; settings: time 6.0 day
Method in brief: (§5)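 MonoMac6 monolayers infected with H37Rv, then treated with compound at 125 or 250 µM for 3 days. Treatment repeated with fresh compound solution for another 3 days. Intracellular bacteria quantified as CFU against untreated infected cells.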

[11] = Stability of the compound in Sula's semisynthetic medium containing 10% DMSO assessed as 2-hydroxyacetyl-tuftsin derivative formation at pH 6.5 at 2 mg/ml after 4 weeks at 37 degree C by reverse phase HPLC analysis
Method in brief: (§6)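 Conjugate incubated in Sula semisynthetic medium (pH 6.5) at 37 °C for 4 weeks. Decomposition to free salicylanilide and 2-hydroxyacetyl-tuftsin derivative followed by analytical RP-HPLC and mass spectrometry.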

[12] = system: Mycobacterium tuberculosis; assay: […] antimycobacterial activity against Mycobacterium tuberculosis H37Rv ATCC 27294 infected in human MONO-MAC-6 cells assessed as reduction in colony forming unit at 250 uM for 6 days by colony counting based analysis; format: functional, organism-based; settings: time 6.0 day; method in brief: as §5
HepG2 = assay: Cytostatic activity against human HepG2 cells assessed as reduction in cell viability incubated for 24 hrs by MTT assay; format: functional, cell-based; settings: HepG2, 24 h
Method in brief: (§7)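 MTT viability assay after 24 h exposure of MonoMac6 human monocytic cells or HepG2 human hepatocellular carcinoma cells. Top concentration 200 μM. IC50 taken from dose-response curves as the concentration reducing viability to 50% of maximal.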

[13] = Selectivity index, ratio of IC50 for cytostatic activity against human MONO-MAC-6 cells to MIC for antimycobacterial activity against Mycobacterium tuberculosis H37Rv ATCC 27294; format: toxicity, cell-based; settings: read-out: Selectivity Index; method in brief: as §1
[14] = system: Mycobacteroides abscessus; assay: Antimycobacterial activity against Mycobacterium abscessus ATCC 19977 assessed as reduction in bacterial growth after 7 days by serial dilution method; format: functional; settings: ATCC 19977, 168 h, time 7 day; method in brief: as §4
[15] = Stability of the compound in Sula's semisynthetic medium containing 10% DMSO assessed as free salicylanilide formation at pH 6.5 at 2 mg/ml after 4 weeks at 37 degree C by reverse phase HPLC analysis; method in brief: as §6
MONO-MAC-6 = assay: Cytostatic activity against human MONO-MAC-6 cells assessed as reduction in cell viability incubated for 24 hrs by MTT assay; format: functional, cell-based; settings: MONO-MAC-6, 24 h; method in brief: as §7
[16] = Selectivity index, ratio of IC50 for cytotoxicity against mouse bone marrow derived macrophages to MIC for antimycobacterial activity against Mycobacterium tuberculosis H37Rv ATCC 27294; format: toxicity; settings: read-out: Selectivity Index
Method in brief: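 Murine bone marrow-derived macrophages exposed for 48 h, top concentration 100 µM. Viability read by MTT and IC50 taken from dose-response curves. SI = IC50/MIC against H37Rv.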

[17] = Stability in rat liver lysosomal homogenate assessed as drug degradation at 50 uM and measured upto 24 hrs by HPLC-MS analysis; format: ADME, subcellular, Lysosome; settings: tissue homogenate
Method in brief: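 Conjugates incubated in rat liver lysosomal homogenate. Reaction mixtures sampled at 5 min, 1 h, 2 h, 4 h, 8 h and 24 h and analysed by HPLC-MS (chromatograms and mass spectra) to identify intact conjugate, fragments and cleavage sites.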

[18] = system: Mycobacterium tuberculosis; assay: Antimycobacterial activity against Mycobacterium tuberculosis H37Rv ATCC 27294 assessed as reduction in bacterial growth after 21 days by serial dilution method; format: functional; settings: H37Rv ATCC 27294, 504 h, time 21 day; method in brief: as §3

## C/C(=N\OCC(=O)N[C@H](C(=O)N[C@@H](CCCCN)C(=O)N1CCC[C@H]1C(=O)N[C@@H](CCCCN)C(=O)NCC(=O)N[C@H](C(=O)N[C@@H](CCCCN)C(=O)N1CCC[C@H]1C(=O)N[C@@H](CCCCN)C(=O)NCC(=O)N[C@H](C(=O)N[C@@H](CCCCN)C(=O)N1CCC[C@H]1C(=O)N[C@@H](CCCCN)C(=O)NCC(=O)N[C@H](C(=O)N[C@@H](CCCCN)C(=O)N1CCC[C@H]1C(=O)N[C@@H](CCCCN)C(=O)NCC(N)=O)[C@@H](C)O)[C@@H](C)O)[C@@H](C)O)[C@@H](C)O)c1ccc(NC(=O)c2cc(Br)ccc2O)cc1 ({Benzoyl(5-Br-2-OH)}-[X1]TKPKGTKPKGTKPKGTKPKG-NH2)
[1]
  selectivity ratio: 1
[2]
  Stability: Stable
[3]
  IC50 at 48 h: > 100 µM
[4]
  MIC: 81.5 µM (≈ 200 µg/mL)
[5]
  Activity: Active
[6]
  Stability: Stable
[7]
  Activity: Active
[8]
  Stability: Stable
[9]
  Retention_time: 14.3 min
[10]
  Activity: Active
[11]
  Stability: Stable
[12]
  Activity: Active
HepG2
  IC50: 81.9 µM
[13]
  selectivity ratio: > 2.5
[14]
  MIC: 40.8 µM (≈ 100 µg/mL)
[15]
  Stability: Stable
MONO-MAC-6
  IC50: > 200 µM
[16]
  selectivity ratio: 1.2
[17]
  Stability: Unstable

## CCCCCCCCCC(=O)NCCCC[C@H](NC(=O)[C@@H]1CCCN1C(=O)[C@H](CCCCN)NC(=O)[C@@H](NC(=O)CO/N=C(\C)c1ccc(NC(=O)c2cc(Br)ccc2O)cc1)[C@@H](C)O)C(=O)NCC(=O)N[C@H](C(=O)N[C@@H](CCCCN)C(=O)N1CCC[C@H]1C(=O)N[C@@H](CCCCN)C(=O)NCC(=O)N[C@H](C(=O)N[C@@H](CCCCN)C(=O)N1CCC[C@H]1C(=O)N[C@@H](CCCCN)C(=O)NCC(=O)N[C@H](C(=O)N[C@@H](CCCCN)C(=O)N1CCC[C@H]1C(=O)N[C@@H](CCCCN)C(=O)NCC(N)=O)[C@@H](C)O)[C@@H](C)O)[C@@H](C)O ({Benzoyl(5-Br-2-OH)}-[X1]TKPK(Decanoyl)GTKPKGTKPKGTKPKG-NH2)
[1]
  selectivity ratio: 1.5
[2]
  Stability: Stable
[3]
  IC50 at 48 h: 71.9 µM
[5]
  Activity: Active
[6]
  Stability: Stable
[7]
  Activity: Active
[8]
  Stability: Stable
[9]
  Retention_time: 16.4 min
[10]
  Activity: Active
[18]
  MIC: 76.7 µM (≈ 200 µg/mL)
[12]
  Activity: Active
HepG2
  IC50: 113 µM
[13]
  selectivity ratio: 0.3
[14]
  MIC: 76.7 µM (≈ 200 µg/mL)
MONO-MAC-6
  IC50: 24.9 µM
[16]
  selectivity ratio: 0.9
[17]
  Stability: Unstable
